In brackets after ≈: the same amount, converted by molar mass. Activity calls are given as the source filed them. No cut-off for these calls is given here.
Tests used:
[1] = tested on: Staphylococcus aureus; test: Antimicrobial activity against Staphylococcus aureus assessed as microbial growth inhibition; format: functional
[2] = tested on: Staphylococcus aureus; test: Antimicrobial activity against methicillin-resistant Staphylococcus aureus assessed as microbial growth inhibition by NCCLS based assay; format: functional
[3] = Selectivity index, ratio of CC50 for African green monkey Vero cells to MIC for Staphylococcus aureus ATCC 29213; format: toxicity, cell-based; conditions: read-out: Selectivity Index
[4] = tested on: Mycobacteroides chelonae; test: Antimycobacterial activity against Mycobacteroides chelonae ATCC 35752 assessed as bacterial growth inhibition incubated for 72 hrs by resazurin dye based broth microdilution method; format: functional, organism-based
Method in brief: (§1)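 Broth microdilution in Middlebrook 7H9 with 10% ADC-Tween-80 (0.2% glycerol, 0.05% Tween-80), inoculum ~10⁶ cfu/mL. Compounds came from 10 mg/mL DMSO stocks and were tested as two-fold serial dilutions at 37 °C, 7 days for M. tuberculosis H37Rv and 72 h for NTM. Growth was read visually with PrestoBlue resazurin dye; MIC was the lowest concentration preventing growth. Triplicate determinations, each in duplicate.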

[5] = tested on: Staphylococcus aureus; test: Antibacterial activity against methicillin/ceftriaxone/meropenem-resistant Staphylococcus aureus NRS10186 clinical isolate assessed as bacterial growth inhibition incubated for 16 to 18 hrs by CLSI based antibiotic susceptibility testing method; format: functional; conditions: time 16-18 hrs
Method in brief: (§2)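 Broth microdilution in cation-adjusted Mueller-Hinton broth. Compounds were tested at […], with levofloxacin as reference and medium-only controls. Plates were incubated at 37 °C for 16-18 h. MIC was the lowest concentration with no visible growth; three independent determinations, each in duplicate.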

[6] = tested on: Escherichia coli; test: Antibacterial activity against Escherichia coli ATCC 25922 assessed as bacterial growth inhibition incubated for 16 to 18 hrs by CLSI based antibiotic susceptibility testing method; format: functional, organism-based; conditions: time 16-18 hrs; method in brief: as §2
[7] = tested on: Staphylococcus aureus; test: Antibacterial activity against Staphylococcus aureus ATCC 29213 assessed as bacterial growth inhibition incubated for 16 to 18 hrs by CLSI based antibiotic susceptibility testing method; format: functional; conditions: time 16-18 hrs; method in brief: as §2
[8] = tested on: Mycobacteroides abscessus; test: Antimycobacterial activity against Mycobacterium abscessus ATCC 19977 assessed as bacterial growth inhibition incubated for 72 hrs by resazurin dye based broth microdilution method; format: functional, organism-based; method in brief: as §1
[9] = tested on: Staphylococcus aureus; test: Antibacterial activity against methicillin/ceftriaxone/meropenem/vancomycin/teicoplanin-resistant Staphylococcus aureus VRS12 clinical isolate assessed as bacterial growth inhibition incubated for 16 to 18 hrs by CLSI based antibiotic susceptibility testing method; format: functional; conditions: time 16-18 hrs; method in brief: as §2
[10] = Cytotoxicity against African green monkey Vero cells by MTT assay; format: toxicity, cell-based; conditions: chlorocebus sabaeus
Method in brief: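 Vero cells were seeded at ~10³ per well at 37 °C, 5% CO2. After 24 h, compounds were added at 5-100 mg/L for 72 h. […] was added for 4 h, formazan was dissolved in DMSO and read at 540 nm. CC50 was taken as the lowest concentration reducing viability by 50%; doxorubicin was the positive control; triplicate.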

[11] = tested on: Staphylococcus aureus; test: Antibacterial activity against methicillin/ceftriaxone/meropenem-resistant Staphylococcus aureus NRS10192 clinical isolate assessed as bacterial growth inhibition incubated for 16 to 18 hrs by CLSI based antibiotic susceptibility testing method; format: functional; conditions: time 16-18 hrs; method in brief: as §2
[12] = tested on: Klebsiella pneumoniae; test: Antibacterial activity against Klebsiella pneumoniae BAA 1705 assessed as bacterial growth inhibition incubated for 16 to 18 hrs by CLSI based antibiotic susceptibility testing method; format: functional, organism-based; conditions: time 16-18 hrs; method in brief: as §2
[13] = tested on: Staphylococcus aureus; test: Antibacterial activity against methicillin/ceftriaxone/meropenem-resistant Staphylococcus aureus NRS10129 clinical isolate assessed as bacterial growth inhibition incubated for 16 to 18 hrs by CLSI based antibiotic susceptibility testing method; format: functional; conditions: time 16-18 hrs; method in brief: as §2
[14] = tested on: Pseudomonas aeruginosa; test: Antibacterial activity against Pseudomonas aeruginosa ATCC 27853 assessed as bacterial growth inhibition incubated for 16 to 18 hrs by CLSI based antibiotic susceptibility testing method; format: functional, organism-based; conditions: time 16-18 hrs; method in brief: as §2
[15] = tested on: Staphylococcus aureus; test: Antibacterial activity against methicillin/ceftriaxone/meropenem-resistant Staphylococcus aureus NRS10191 clinical isolate assessed as bacterial growth inhibition incubated for 16 to 18 hrs by CLSI based antibiotic susceptibility testing method; format: functional; conditions: time 16-18 hrs; method in brief: as §2
[16] = tested on: Mycobacterium tuberculosis; test: Antimycobacterial activity against Mycobacterium tuberculosis H37Rv ATCC 27294 assessed as bacterial growth inhibition incubated for 7 days by resazurin dye based broth microdilution method; format: functional; conditions: H37Rv ATCC 27294, 168 h, time 7 day; method in brief: as §1
[17] = tested on: Staphylococcus aureus; test: Antibacterial activity against methicillin/ceftriaxone/meropenem/gentamycin/linezolid-resistant Staphylococcus aureus NRS10100 clinical isolate assessed as bacterial growth inhibition incubated for 16 to 18 hrs by CLSI based antibiotic susceptibility testing method; format: functional; conditions: time 16-18 hrs; method in brief: as §2
[18] = tested on: Staphylococcus aureus; test: Antibacterial activity against methicillin/ceftriaxone-resistant Staphylococcus aureus NRS10194 clinical isolate assessed as bacterial growth inhibition incubated for 16 to 18 hrs by CLSI based antibiotic susceptibility testing method; format: functional; conditions: time 16-18 hrs; method in brief: as §2
[19] = tested on: Staphylococcus aureus; test: Antibacterial activity against methicillin/ceftriaxone/meropenem/gentamycin/vancomycin/teicoplanin-resistant Staphylococcus aureus VRS1 clinical isolate assessed as bacterial growth inhibition incubated for 16 to 18 hrs by CLSI based antibiotic susceptibility testing method; format: functional; conditions: time 16-18 hrs; method in brief: as §2
[20] = tested on: Staphylococcus aureus; test: Bactericidal activity against Staphylococcus aureus ATCC 29213 assessed as reduction in remnant bacterial cells at 10 times MIC measured for 24 hrs by time-kill assay; format: functional
Method in brief: (§3)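 Time-kill assay: S. aureus ATCC 29213 at ~10⁶ cfu/mL in MHB, exposed to 1X and 10X MIC at 37 °C, in triplicate. Samples taken at 0, 1, 6 and 24 h were serially diluted in PBS and plated on TSA for 18-20 h at 37 °C. Surviving cfu/mL were counted against untreated controls.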

[21] = tested on: Acinetobacter baumannii; test: Antibacterial activity against Acinetobacter baumannii BAA 1605 assessed as bacterial growth inhibition incubated for 16 to 18 hrs by CLSI based antibiotic susceptibility testing method; format: functional, organism-based; conditions: time 16-18 hrs; method in brief: as §2
[22] = tested on: Mycolicibacterium fortuitum; test: Antimycobacterial activity against Mycobacterium fortuitum ATCC 6841 assessed as bacterial growth inhibition incubated for 72 hrs by resazurin dye based broth microdilution method; format: functional, organism-based; method in brief: as §1
[23] = tested on: Staphylococcus aureus; test: Antibacterial activity against methicillin/ceftriaxone/meropenem/vancomycin/teicoplanin-resistant Staphylococcus aureus VRS4 clinical isolate assessed as bacterial growth inhibition incubated for 16 to 18 hrs by CLSI based antibiotic susceptibility testing method; format: functional; conditions: time 16-18 hrs; method in brief: as §2
[24] = tested on: Staphylococcus aureus; test: Antibacterial activity against methicillin-sensitive Staphylococcus aureus ATCC 29213 clinical isolate assessed as bacterial growth inhibition incubated for 16 to 18 hrs by CLSI based antibiotic susceptibility testing method; format: functional; conditions: time 16-18 hrs; method in brief: as §2
[25] = tested on: Staphylococcus aureus; test: Bactericidal activity against Staphylococcus aureus ATCC 29213 assessed as reduction in remnant bacterial cells measured for 24 hrs by time-kill assay; format: functional, organism-based; method in brief: as §3
[26] = tested on: Staphylococcus aureus; test: Antibacterial activity against methicillin/ceftriaxone/meropenem-resistant Staphylococcus aureus NRS10193 clinical isolate assessed as bacterial growth inhibition incubated for 16 to 18 hrs by CLSI based antibiotic susceptibility testing method; format: functional; conditions: time 16-18 hrs; method in brief: as §2
[27] = tested on: Staphylococcus aureus; test: Antibacterial activity against methicillin/ceftriaxone/meropenem/gentamycin/linezolid-resistant Staphylococcus aureus NRS10119 clinical isolate assessed as bacterial growth inhibition incubated for 16 to 18 hrs by CLSI based antibiotic susceptibility testing method; format: functional; conditions: time 16-18 hrs; method in brief: as §2
[28] = tested on: Staphylococcus aureus; test: Antibacterial activity against methicillin/ceftriaxone/meropenem-resistant Staphylococcus aureus NRS10198 clinical isolate assessed as bacterial growth inhibition incubated for 16 to 18 hrs by CLSI based antibiotic susceptibility testing method; format: functional; conditions: time 16-18 hrs; method in brief: as §2
[29] = tested on: Staphylococcus aureus; test: Antimicrobial activity against methicillin-resistant Staphylococcus aureus Newman assessed as microbial growth inhibition; format: functional

## COc1ccc(-c2csc(NC(=S)N[C@@H]3O[C@H](COC(C)=O)[C@@H](OC(C)=O)[C@H](OC(C)=O)[C@H]3OC(C)=O)n2)cc1[N+](=O)[O-]
[1]
  MIC: 0.78 µg/mL (≈ 1.22 µM)

## CCCCCc1nnc(NC(=S)NS(=O)(=O)c2ccc(C)cc2)s1
[1]
  MIC: 0.78 µg/mL (≈ 2.03 µM)

## CCNc1ccc2c3c(cccc13)C(=O)N(CC(O)Cn1c([N+](=O)[O-])cnc1C)C2=O (configuration not stated)
[2]
  MIC: 40 µM (≈ 16.9 µg/mL)

## O=C1c2cccc3cccc(c23)C(=O)N1CCN1CCN(C(=S)NC2CCCCC2)CC1
[3]
  selectivity ratio: > 160
[4]
  growth inhibition (GI): inactive
[5]
  MIC: 0.25 µg/mL (≈ 0.555 µM)
[6]
  growth inhibition (GI): inactive
[7]
  MIC: 0.125 µg/mL (≈ 0.277 µM)
[8]
  growth inhibition (GI): inactive
[9]
  MIC: 0.5 µg/mL (≈ 1.11 µM)
[10]
  CC50: > 20 µg/mL
[11]
  MIC: 0.25 µg/mL (≈ 0.555 µM)
[12]
  growth inhibition (GI): inactive
[13]
  MIC: 0.25 µg/mL (≈ 0.555 µM)
[14]
  growth inhibition (GI): inactive
[15]
  MIC: 0.25 µg/mL (≈ 0.555 µM)
[16]
  MIC: 4 µg/mL (≈ 8.88 µM)
[17]
  MIC: 0.25 µg/mL (≈ 0.555 µM)
[18]
  MIC: 0.25 µg/mL (≈ 0.555 µM)
[19]
  MIC: 0.25 µg/mL (≈ 0.555 µM)
[20]
  Activity: ~5 log10CFU/ml
[21]
  growth inhibition (GI): inactive
[22]
  growth inhibition (GI): inactive
[23]
  MIC: 0.25 µg/mL (≈ 0.555 µM)
[24]
  MIC: 0.25 µg/mL (≈ 0.555 µM)
[25]
  Activity: Dose-Dependent Effect
[26]
  MIC: 0.25 µg/mL (≈ 0.555 µM)
[27]
  MIC: 0.25 µg/mL (≈ 0.555 µM)
[28]
  MIC: 0.25 µg/mL (≈ 0.555 µM)

## CCCOC(=O)c1ccc2sc(NC(=S)N[C@@H]3O[C@H](COC(C)=O)[C@@H](OC(C)=O)[C@H](OC(C)=O)[C@H]3OC(C)=O)nc2c1
[1]
  MIC: 0.78 µg/mL (≈ 1.25 µM)

## S=C(Nc1ccc(Cl)cc1)n1ccc(OCc2ccccc2)n1
[29]
  MIC: 0.15 µM (≈ 0.0516 µg/mL)

## O=C(CN1C(=O)c2cccc3cccc(c23)C1=O)N1CCC(NC(=S)NC2CCCC2)CC1
[3]
  selectivity ratio: > 3200
[4]
  growth inhibition (GI): inactive
[5]
  MIC: 0.06 µg/mL (≈ 0.129 µM)
[6]
  growth inhibition (GI): inactive
[7]
  MIC: 0.031 µg/mL (≈ 0.0667 µM)
[8]
  growth inhibition (GI): inactive
[9]
  MIC: 0.06 µg/mL (≈ 0.129 µM)
[10]
  CC50: > 100 µg/mL
[11]
  MIC: 0.06 µg/mL (≈ 0.129 µM)
[12]
  growth inhibition (GI): inactive
[13]
  MIC: 0.06 µg/mL (≈ 0.129 µM)
[14]
  growth inhibition (GI): inactive
[15]
  MIC: 0.06 µg/mL (≈ 0.129 µM)
[16]
  MIC: > 64 µg/mL
[17]
  MIC: 0.06 µg/mL (≈ 0.129 µM)
[18]
  MIC: 0.06 µg/mL (≈ 0.129 µM)
[19]
  MIC: 0.06 µg/mL (≈ 0.129 µM)
[20]
  Activity: ~5 log10CFU/ml
[21]
  growth inhibition (GI): inactive
[22]
  growth inhibition (GI): inactive
[23]
  MIC: 0.06 µg/mL (≈ 0.129 µM)
[24]
  MIC: 0.06 µg/mL (≈ 0.129 µM)
[25]
  Activity: Dose-Dependent Effect
[26]
  MIC: 0.06 µg/mL (≈ 0.129 µM)
[27]
  MIC: 0.06 µg/mL (≈ 0.129 µM)
[28]
  MIC: 0.06 µg/mL (≈ 0.129 µM)
